Data on 43 compounds can be found in PubChem BioAssay AID489031 (Sanford-Burnham Center for Chemical Genomics, 2010).

About 1,000 (0.3%) of roughly 330,000 compounds were called active. The entries come from a sample that favours actives as a whole. Unmarked numbers belong to inactive results.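 How the source made its calls: active means activity change at or below -40% at 20 µM; inactive means the rest.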

Chain of Apoptotic protease-activating factor 1 (Homo sapiens) (O14727 whole entry, looked up): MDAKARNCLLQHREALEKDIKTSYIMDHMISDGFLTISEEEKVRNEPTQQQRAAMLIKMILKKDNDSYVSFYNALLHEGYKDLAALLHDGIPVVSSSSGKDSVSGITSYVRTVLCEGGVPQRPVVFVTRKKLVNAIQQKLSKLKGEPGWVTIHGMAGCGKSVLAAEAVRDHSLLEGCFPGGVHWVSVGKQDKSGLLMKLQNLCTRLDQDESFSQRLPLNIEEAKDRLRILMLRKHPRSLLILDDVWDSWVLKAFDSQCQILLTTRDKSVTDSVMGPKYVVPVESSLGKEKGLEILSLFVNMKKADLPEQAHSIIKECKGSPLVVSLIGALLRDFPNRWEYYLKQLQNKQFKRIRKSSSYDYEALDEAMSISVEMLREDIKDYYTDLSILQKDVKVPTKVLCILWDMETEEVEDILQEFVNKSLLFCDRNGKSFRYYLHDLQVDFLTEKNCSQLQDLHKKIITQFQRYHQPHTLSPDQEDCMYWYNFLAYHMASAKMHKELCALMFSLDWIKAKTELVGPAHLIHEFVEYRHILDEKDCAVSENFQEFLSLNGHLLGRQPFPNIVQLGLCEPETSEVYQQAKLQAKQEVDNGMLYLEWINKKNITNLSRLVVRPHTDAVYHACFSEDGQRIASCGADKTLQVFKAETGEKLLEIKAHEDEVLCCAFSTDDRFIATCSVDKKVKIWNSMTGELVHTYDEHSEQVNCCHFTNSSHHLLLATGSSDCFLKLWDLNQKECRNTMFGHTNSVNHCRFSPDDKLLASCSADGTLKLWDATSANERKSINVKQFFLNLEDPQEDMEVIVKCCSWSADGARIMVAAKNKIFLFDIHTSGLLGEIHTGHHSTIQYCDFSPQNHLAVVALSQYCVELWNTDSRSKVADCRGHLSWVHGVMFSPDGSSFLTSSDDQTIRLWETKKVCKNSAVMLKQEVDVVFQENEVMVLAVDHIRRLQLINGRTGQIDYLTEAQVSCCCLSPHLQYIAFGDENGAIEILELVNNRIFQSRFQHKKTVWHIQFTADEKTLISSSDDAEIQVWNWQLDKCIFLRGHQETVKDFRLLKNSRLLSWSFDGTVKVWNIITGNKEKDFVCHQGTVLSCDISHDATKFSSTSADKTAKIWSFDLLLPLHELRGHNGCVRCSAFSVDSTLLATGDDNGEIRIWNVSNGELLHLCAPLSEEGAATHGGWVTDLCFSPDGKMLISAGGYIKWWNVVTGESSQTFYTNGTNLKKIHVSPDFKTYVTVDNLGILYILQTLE

The target in the assay is Apoptotic protease-activating factor 1 (Homo sapiens) (UniProt O14727). Put plainly: enhancers of Apaf-1-driven caspase-3 activation – biochemical, DEVD-Rh110 fluorescence, uHTS, primary screen (AID 489031). The following applies: Apaf-1 apoptosome caspase-3 activation, at 20 µM, stronger effect = lower value. A digest of the protocol: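 system = biochemical Apaf-1 apoptosome reconstitution | buffer or medium = 20 mM HEPES pH 7.5 with CHAPS, BSA | also added = dATP and cytochrome c as apoptosome triggers, (Z-DEVD)2-Rh110 substrate | incubation = 30 min compound preincubation and 50 min reaction, both room temperature | measured by = fluorescence, 540 nm emission, 480 nm excitation | read-out basis = Caspase-3 cleavage activity downstream of Apaf-1 activation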
Consider `Cc1oc2c(c1C(=O)N1CCOCC1)C(=O)c1ccccc1C2=O`, for which the activity change, negative = activation is 65.9%.
With `CCOC(=O)C1CCN(C(=O)c2cccc(S(=O)(=O)N(CC)c3ccccc3)c2)CC1`, the activity change, negative = activation was 45.2%.
`NC(N)=N/N=C/c1ccc(OCc2ccc(Cl)cc2Cl)cc1`: the activity change, negative = activation is 65.5%.
For the compound `O=C(CN1C(=O)C2C3C=CC(C3)C2C1=O)NCCc1ccccc1Cl` (stereo not drawn), the activity change, negative = activation was -99.8% (active).
The same measure for `C=CCn1c(N)c(C(=O)OCC(C)C)c2nc3ccccc3nc21`: 54.1%; for `c1ccc(CSc2nnc(-c3ccco3)c(-c3ccco3)n2)cc1`: 49.6%.
Regarding `COc1ccc(Cl)cc1NC(=O)CCS(=O)(=O)c1ccc(Br)cc1`, the activity change, negative = activation is -182% (active).
The same measure for `Oc1ccc(N=Cc2c(O)ccc3ccccc23)cc1`: 87.2%; for `Cc1ccc2c(c1)C1CN(C)CCC1N2S(=O)(=O)c1ccc(Oc2ccc([N+](=O)[O-])cc2)cc1` (stereo not drawn): 59.9%; for `CC(=O)NC(=S)NNC(=O)c1ccc(Br)cc1`: -56.7% (active).
`Cc1cc(C)n(-c2nc(SCC(=O)N3CCCC3)c3c4c(sc3n2)CCCC4)n1`: the activity change, negative = activation was 43.6%.
The result for `Clc1ccccc1CSc1nnc(-c2ccco2)c(-c2ccco2)n1` reads 49.9%; that for `C#C[C@]1(O)CC[C@H]2[C@@H]3CCC4=CC(=O)CC[C@@H]4[C@H]3CC[C@@]21CC`, 1.24%.
The result for `O=C(Nc1ccccc1F)c1ccccc1-c1ccccc1` reads -42.2% (active); that for `C=C(C)C(=O)Nc1cccc(C2=NOC3(C2)C[C@H](C(N)=O)N(C(=O)C(c2ccccc2)c2ccccc2)C3)c1` (stereo partly drawn), -78.2% (active); that for `CCOC(=O)c1ccc(Nc2cc3ccccc3c(=O)[nH]2)cc1`, 92.5%.
The result for `O=C(O)c1cc(Cl)c(Cl)cc1C(=O)Nc1cccc2ncccc12` reads 80.4%; that for `COC(=O)[C@H]1[C@H]2C[C@H]3c4[nH]c5ccccc5c4CCN3C[C@@H]2CC[C@@H]1O`, 13.4%.
For the compound `CC(C)c1ccccc1OCC(O)CN(CC(O)COc1cccc2ccccc12)C(C)C` (stereo not drawn), the activity change, negative = activation was 57.3%.
The same measure for `COc1ccc(OCCCC(=O)NCCc2ccccc2)cc1`: -144% (active); for `CCOC(=O)N1CCC(NC(=O)C(C)n2c3ccccc3c3cnn(C)c(=O)c32)CC1` (stereo not drawn): 44.6%; for `CCN1C[C@@H]2[C@@H]3C(=O)N(Cc4ccccc4)C(=O)[C@@H]3[C@](Cc3ccccc3)(C(=O)OC)N2C1=NC1CCCCC1`: 41.2%.
The result for `Cc1ccsc1/C=N/NC(=O)Cc1cc(=O)[nH][nH]1` reads 58.3%; that for `O=S(=O)(Nc1ccc(O)c2ccccc12)c1ccc(OC(F)(F)F)cc1`, 60.9%; that for `O=c1[nH]cnc2c1c(-c1ccccc1)cn2-c1ccc(F)cc1`, -47% (active).
The result for `Cc1ccc(-c2ccc(/C=N/NC(=O)CN3CCOCC3)o2)cc1[N+](=O)[O-]` reads 73.9%.
On to `O=C(CCNS(=O)(=O)c1ccccc1)NCCSc1ccc(Br)cc1`, for which the activity change, negative = activation was 58.6%.
The result for `C=CCNC(=O)c1ccc(C)c(Br)c1` reads -44.1% (active).
`Cc1ccc(-c2nc(SCC(=O)Nc3ccccc3OC(F)F)c3c(C)c(C(=O)O)sc3n2)cc1`: the activity change, negative = activation was -98.5% (active).
As for `CC[N+](C)(CC)CCC[n+]1c(-c2ccccc2)c2cc(N)ccc2c2ccc(N)cc21`, the activity change, negative = activation was 98.2%.
As to `COCCn1nnnc1C(c1cc2ccc(OC)cc2[nH]c1=O)N1CCc2ccccc2C1` (stereo not drawn), the activity change, negative = activation was 56.8%.
The same measure for `CN(C)S(=O)(=O)c1ccc(C(=O)NCCN=C2NS(=O)(=O)c3ccccc32)cc1`: -486% (active).
The result for `CN1CC(=O)N=C1N` reads 3.64%.
With `CCCCNC(=O)C(C)N(CCN(C)C)C(=O)CCCCCN1C(=O)NC(c2ccc(Cl)cc2)C(C(=O)OCc2ccccc2)=C1C` (stereo not drawn), the activity change, negative = activation is 67.1%.
`Cc1ccc(S(=O)(=O)C(C#N)c2nc3ccccc3nc2N2CCCC2)cc1C` (stereo not drawn): the activity change, negative = activation was 60%.
The same measure for `O=C(NCc1ccccn1)c1ccc2nc(-c3ccco3)c(-c3ccco3)nc2c1`: 60.6%; for `CCOCCc1c(O)nc(SCC(=O)NCc2ccco2)[nH]c1=O`: -133% (active).
`OC(CNCC1CCCO1)Cn1c2ccc(Br)cc2c2cc(Br)ccc21` (stereo not drawn): the activity change, negative = activation was 43.4%.
Take `Nc1ccc2nn(-c3ccc(Cl)cc3)nc2c1`: the activity change, negative = activation is 83.8%.
In the case of `C#CCOCCOCCOCCNc1nc(N2CCN(C(=O)C([C@@H](C)O)n3cc([C@@H](N)CCCCN)nn3)CC2)nc(N2CCN(C(=O)[C@H](CCCCN)n3cc(CN)nn3)CC2)n1` (stereo partly drawn), the activity change, negative = activation was 42.2%.
The result for `NC(N)=NCCCc1cn(CC(=O)N2CCNCC2)nn1` reads 40.2%; that for `CC(C)n1cnc2c(NCc3ccccc3)cc(N[C@@H](CO)Cc3ccccc3)cc21`, 94.5%; that for `CC(C)OCCCNC(=S)N1CCC(C(=O)c2ccc3c(c2)OCCO3)CC1`, -164% (active).
